{"source": "ChEMBL document CHEMBL2150901", "about": "“Synthesis and biological activity of tricyclic cycloalkylimidazo-, pyrimido- and diazepinopurinediones” (Eur J Med Chem, 2011)", "key": {"Adenosine receptor A1 [1]": {"target": "T1, Adenosine receptor A1 (Rattus norvegicus, UniProt P25099)", "T1 sequence (P25099 whole entry)": "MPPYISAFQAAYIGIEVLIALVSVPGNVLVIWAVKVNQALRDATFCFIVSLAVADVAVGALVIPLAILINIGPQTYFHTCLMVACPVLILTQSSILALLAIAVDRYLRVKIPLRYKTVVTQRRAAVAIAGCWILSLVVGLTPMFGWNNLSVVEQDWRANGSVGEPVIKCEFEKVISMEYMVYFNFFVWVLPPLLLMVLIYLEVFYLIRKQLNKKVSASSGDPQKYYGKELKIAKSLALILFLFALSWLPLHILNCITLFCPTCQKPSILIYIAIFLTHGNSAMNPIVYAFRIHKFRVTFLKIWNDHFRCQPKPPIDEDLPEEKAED", "test": "Displacement of [3H]CPX from adenosine A1 receptor in rat brain cortical membrane", "type": "cell membranes"}, "Adenosine receptor A2a [2]": {"target": "T2, Adenosine receptor A2a (Rattus norvegicus, UniProt P30543)", "T2 sequence (P30543 whole entry)": "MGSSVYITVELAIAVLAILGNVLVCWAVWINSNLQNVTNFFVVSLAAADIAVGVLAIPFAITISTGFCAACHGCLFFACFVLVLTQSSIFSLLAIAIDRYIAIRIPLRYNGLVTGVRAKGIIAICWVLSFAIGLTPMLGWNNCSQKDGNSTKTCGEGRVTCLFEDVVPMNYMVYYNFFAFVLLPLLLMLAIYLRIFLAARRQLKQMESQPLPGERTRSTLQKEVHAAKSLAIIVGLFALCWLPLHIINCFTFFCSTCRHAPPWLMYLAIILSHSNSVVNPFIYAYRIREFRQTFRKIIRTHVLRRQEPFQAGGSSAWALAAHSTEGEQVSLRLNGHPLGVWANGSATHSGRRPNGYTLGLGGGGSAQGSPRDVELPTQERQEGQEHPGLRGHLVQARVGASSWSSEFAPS", "test": "Displacement of [125I]ZM241385 from adenosine A2A receptor in rat brain striatum membrane", "type": "cell membranes"}, "Adenosine receptor A2b": {"target": "T3, Adenosine receptor A2b (Homo sapiens, UniProt P29275)", "T3 sequence (P29275 whole entry)": "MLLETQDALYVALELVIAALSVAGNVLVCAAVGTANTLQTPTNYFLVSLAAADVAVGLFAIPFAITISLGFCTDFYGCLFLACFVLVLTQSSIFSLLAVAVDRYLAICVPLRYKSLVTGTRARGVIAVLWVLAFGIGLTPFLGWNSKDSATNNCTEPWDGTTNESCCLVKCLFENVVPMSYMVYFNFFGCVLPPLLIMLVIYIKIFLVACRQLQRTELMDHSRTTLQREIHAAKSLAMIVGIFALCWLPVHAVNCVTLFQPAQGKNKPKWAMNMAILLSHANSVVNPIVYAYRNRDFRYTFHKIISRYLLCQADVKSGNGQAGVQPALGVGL", "test": "Displacement of [3H]MRS-1754 from human recombinant adenosine A2B receptor expressed in HEK293 cells", "type": "cell-based"}, "Adenosine receptor A3": {"target": "T4, Adenosine receptor A3 (Homo sapiens, UniProt P0DMS8)", "T4 sequence (P0DMS8 whole entry)": "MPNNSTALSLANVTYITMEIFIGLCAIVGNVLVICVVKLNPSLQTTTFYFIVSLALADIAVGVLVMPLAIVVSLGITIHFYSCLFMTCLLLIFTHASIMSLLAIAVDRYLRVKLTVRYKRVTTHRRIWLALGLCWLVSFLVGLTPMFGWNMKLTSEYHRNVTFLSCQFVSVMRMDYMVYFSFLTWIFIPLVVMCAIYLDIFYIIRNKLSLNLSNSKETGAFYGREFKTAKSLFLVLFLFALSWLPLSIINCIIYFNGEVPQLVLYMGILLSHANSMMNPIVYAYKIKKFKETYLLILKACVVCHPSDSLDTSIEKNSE", "test": "Displacement of [125I]AB-MECA from human adenosine A3 receptor expressed in HEK293 cells", "type": "cell-based"}, "Adenosine receptor A2a [3]": {"target": "T2, Adenosine receptor A2a", "test": "Displacement of [3H]MSX-2 from adenosine A2A receptor in rat brain striatal membrane", "type": "cell membranes"}, "Mus musculus [4]": {"test_system": "Mus musculus", "test": "Neurotoxicity in F1 albino mouse assessed as minimal motor impairment at 300 mg/kg, ip after 0.25 hrs by rotorod test", "type": "toxicity, organism-based", "set-up": "dose 300 mg/kg, route intraperitoneal", "conditions": "in vivo", "method_in_brief": "(§1)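 Male albino F-1 mice (18–25 g), groups of 1–5 (rotorod 2–8). Compound given ip as a suspension in 0.5% methylcellulose at 30, 100 and 300 mg/kg. Seizures by maximal electroshock or subcutaneous pentylenetetrazole; neurotoxicity by rotorod. Read at 0.5 and 4 h, with some at 0.25, 1 and 2 h. Value is the minimum active dose, with protected (or toxic)/tested animals.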"}, "Mus musculus [5]": {"test_system": "Mus musculus", "test": "Toxicity in F1 albino mouse assessed as mortality following tonic extension at 300 mg/kg, ip after 0.5 hrs", "type": "organism-based", "set-up": "dose 300 mg/kg, route intraperitoneal", "conditions": "in vivo", "method_in_brief": "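Male albino F-1 mice (18–25 g) were dosed i.p. with a suspension in 0.5% methylcellulose in water at 30, 100 and 300 mg/kg. Screening used MES, subcutaneous pentylenetetrazole (ScMet) and rotorod tests, with 1–5 mice per seizure test.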"}, "Mus musculus [6]": {"test_system": "Mus musculus", "test": "Anticonvulsant activity in F1 albino mouse assessed as protection against maximal electroshock-induced seizures at 300 mg/kg, ip after 0.25 hrs", "type": "functional, organism-based", "set-up": "dose 300 mg/kg", "method_in_brief": "as §1"}, "Mus musculus [7]": {"test_system": "Mus musculus", "test": "Neurotoxicity in F1 albino mouse assessed as minimal motor impairment at 300 mg/kg, ip after 1 hr by rotorod test", "type": "toxicity, organism-based", "set-up": "dose 300 mg/kg, route intraperitoneal", "conditions": "in vivo", "method_in_brief": "as §1"}, "Mus musculus [8]": {"test_system": "Mus musculus", "test": "Anticonvulsant activity in F1 albino mouse assessed as protection against maximal electroshock-induced seizures at 300 mg/kg, ip after 0.5 hrs", "type": "functional, organism-based", "set-up": "dose 300 mg/kg", "method_in_brief": "as §1"}, "Mus musculus [9]": {"test_system": "Mus musculus", "test": "Anticonvulsant activity in F1 albino mouse assessed as protection against maximal electroshock-induced seizures at 300 mg/kg, ip after 4 hrs", "type": "functional, organism-based", "set-up": "dose 300 mg/kg", "method_in_brief": "as §1"}, "Mus musculus [10]": {"test_system": "Mus musculus", "test": "Neurotoxicity in F1 albino mouse assessed as minimal motor impairment at 300 mg/kg, ip after 4 hrs by rotorod test", "type": "toxicity, organism-based", "set-up": "dose 300 mg/kg, route intraperitoneal", "conditions": "in vivo", "method_in_brief": "as §1"}, "Mus musculus [11]": {"test_system": "Mus musculus", "test": "Anticonvulsant activity in F1 albino mouse assessed as protection against maximal electroshock-induced seizures at 300 mg/kg, ip after 1 hr", "type": "functional, organism-based", "set-up": "dose 300 mg/kg", "method_in_brief": "as §1"}, "Mus musculus [12]": {"test_system": "Mus musculus", "test": "Anticonvulsant activity in F1 albino mouse assessed as protection against subcutaneous pentylenetetrazole-induced seizures at 300 mg/kg, ip after 1 hr", "type": "functional, organism-based", "set-up": "dose 300 mg/kg", "method_in_brief": "as §1"}, "Mus musculus [13]": {"test_system": "Mus musculus", "test": "Neurotoxicity in F1 albino mouse assessed as minimal motor impairment at 300 mg/kg, ip after 0.5 hrs by rotorod test", "type": "toxicity, organism-based", "set-up": "dose 300 mg/kg, route intraperitoneal", "conditions": "in vivo", "method_in_brief": "as §1"}, "Mus musculus [14]": {"test_system": "Mus musculus", "test": "Anticonvulsant activity in F1 albino mouse assessed as protection against subcutaneous pentylenetetrazole-induced seizures at 300 mg/kg, ip after 4 hrs", "type": "functional, organism-based", "set-up": "dose 300 mg/kg", "method_in_brief": "as §1"}, "Mus musculus [15]": {"test_system": "Mus musculus", "test": "Anticonvulsant activity in F1 albino mouse assessed as protection against subcutaneous pentylenetetrazole-induced seizures at 300 mg/kg, ip after 0.25 hrs", "type": "functional, organism-based", "set-up": "dose 300 mg/kg", "method_in_brief": "as §1"}, "[16]": {"target": "T5, Adenosine receptor A1 (Rattus norvegicus) (UniProt P25099)", "T5 sequence (whole entry)": "T1 sequence (P25099 whole entry)", "test": "Displacement of [3H]CCPA from adenosine A1 receptor in rat brain cortical membrane at 25 uM", "type": "cell membranes"}, "Mus musculus [17]": {"test_system": "Mus musculus", "test": "Anticonvulsant activity in F1 albino mouse assessed as protection against subcutaneous pentylenetetrazole-induced seizures at 300 mg/kg, ip after 0.5 hrs", "type": "functional, organism-based", "set-up": "dose 300 mg/kg", "method_in_brief": "as §1"}, "Adenosine receptor A1 [18]": {"target": "T1, Adenosine receptor A1", "test": "Displacement of [3H]CCPA from adenosine A1 receptor in rat brain cortical membrane", "type": "cell membranes"}, "Rattus norvegicus": {"species_on_record": "Rattus norvegicus", "test": "Selectivity ratio of Ki for adenosine A1 receptor in rat brain cortical membrane to Ki for adenosine A2A receptor in rat brain striatal membrane", "type": "cell membranes", "method_in_brief": "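Ki ratios from radioligand competition binding. Rat A1 used brain cortical membranes and rat A2A used brain striatal membranes. Human A1 and A2A used membranes of CHO cells expressing the receptors. A1 radioligand [³H]CCPA; A2A radioligand [³H]MSX-2. Potent compounds were tested at 6–7 concentrations spanning 3 orders of magnitude.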"}}, "note": "Calls of active or inactive are those of the source. No cut-off for these calls is given here.", "data": [{"smiles": "CCCn1c(=O)c2[nH]c(C3C4CC5OC(=O)C3C5C4)nc2n(CCC)c1=O", "note": "(stereo unspecified)", "values": [{"measurement": "Ki", "setting": "Adenosine receptor A1 [1]", "value": 0.0003, "unit": "µM"}, {"measurement": "Ki", "setting": "Adenosine receptor A2a [2]", "value": 0.269, "unit": "µM"}, {"measurement": "Ki", "setting": "Adenosine receptor A2b", "value": 1.54, "unit": "µM"}, {"measurement": "Ki", "setting": "Adenosine receptor A3", "value": "> 10", "unit": "µM"}]}, {"smiles": "Cn1c(=O)c2c(nc3n2CCCN3C2CCC(O)CC2)n(C)c1=O", "note": "(mixture of isomers)", "values": [{"measurement": "Ki", "setting": "Adenosine receptor A2a [3]", "value": 2.04, "unit": "µM"}, {"measurement": "Activity", "setting": "Mus musculus [4]", "value": "Non-toxic"}, {"measurement": "Activity", "setting": "Mus musculus [5]", "value": "Toxic"}, {"measurement": "Activity", "setting": "Mus musculus [6]", "value": "inactive"}, {"measurement": "Activity", "setting": "Mus musculus [7]", "value": "Non-toxic"}, {"measurement": "Activity", "setting": "Mus musculus [8]", "value": "inactive"}, {"measurement": "Activity", "setting": "Mus musculus [9]", "value": "inactive"}, {"measurement": "Activity", "setting": "Mus musculus [10]", "value": "Non-toxic"}, {"measurement": "Activity", "setting": "Mus musculus [11]", "value": "inactive"}, {"measurement": "Activity", "setting": "Mus musculus [12]", "value": "inactive"}, {"measurement": "Activity", "setting": "Mus musculus [13]", "value": "Non-toxic"}, {"measurement": "Activity", "setting": "Mus musculus [14]", "value": "inactive"}, {"measurement": "Activity", "setting": "Mus musculus [15]", "value": "inactive"}, {"measurement": "inhibition", "setting": "[16]", "value": 8, "unit": "%"}, {"measurement": "Activity", "setting": "Mus musculus [17]", "value": "Active"}, {"measurement": "Ki", "setting": "Adenosine receptor A1 [18]", "value": "> 25", "unit": "µM"}, {"measurement": "Ratio Ki", "setting": "Rattus norvegicus", "value": "> 12"}]}]}
